Screening data from PubChem.
Hits are enriched below; roughly 3.8% of the tested compounds scored in any of these assays.
Kir21 block: blocks the mouse Kir2.1 inward-rectifier potassium channel. B-score at 10 µM. 0.85% of 310,000 active. HEK293-Kir2.1, FluxOR thallium flux fluorescence; active compounds read low. AID 1672. P35561;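 active = fluorescence ratio B-score at or below minus 3 SD of library scores, with starting-brightness B-score within 2 SD, cut at about -4.2 in these data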;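 note: channel flux triggered by added potassium and thallium sulfate stimulus; B-score of peak minus minimum fluorescence over baseline after thallium stimulus; more negative B-score means stronger Kir2.1 block with less thallium influx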
KCNQ1 inh: blocks the human KCNQ1 potassium channel. P51787. 1.3% of 310,000 active. B-score at 10 µM. CHO-K1 KCNQ1, FluxOR thallium flux fluorescence; active compounds read high;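 active = compounds whose thallium flux B-score, printed positive for inhibition, exceeds three library SD while starting fluorescence stays within three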;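 note: channel opened by potassium depolarization with thallium stimulus after 20 min compound exposure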
KCNK3 block: human KCNK3 channel inhibition, primary screen | CHO-KCNK3 thallium flux, FluxOR fluorescence; active compounds read low | B-score at 10 µM | 0.84% of 340,000 active;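 active = B-score under library mean minus 4 SD, starting fluorescence ratio at most library mean plus 5 SD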;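 note: more negative B-score means stronger inhibition of thallium flux through KCNK3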
hERG rescue: compounds protecting human hERG from proarrhythmic drug block | AID 1511 | CHO-hERG, FluxOR thallium flux, dofetilide IC70 present | Q12809 | activation (rescue from dofetilide block), less the hit threshold, % at 10 µM | 0.51% of 310,000 active;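 active = activation above the mean of controls blocked by dofetilide plus 5 SD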;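 note: thallium influx through hERG after potassium depolarization seen as dye fluorescence rise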
KCNQ1 act: potentiators or activators of human KCNQ1 potassium channel | CHO-K1 KCNQ1, thallium flux FluxOR fluorescence; active compounds read high | B-score at 10 µM | 0.35% of 310,000 active | AID 2648 | P51787;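 active = fluorescence ratio B-score, a plate-corrected score, at least three library SD, with initial intensity B-score within 5 SD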
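Test system: CHO-K1 cells stably expressing KCNQ1 / Medium: assay buffer / Also added: depolarizing K+/Tl+ stimulus, K2SO4 and Tl2SO4 each 12.5 mM in 5x stock / Incubation: 90 min dye loading and 20 min compound exposure, both at room temperature / Signal: thallium influx via FluxOR fluorescence, kinetic imaging / Evaluation: B score of baseline-normalized fluorescence ratio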
KCNK9 inh: inhibitors of human KCNK9 two-pore domain potassium channel; HEK293 KCNK9, FluxOR thallium flux fluorescence; active compounds read low; B-score at 10 µM; 1.2% of 310,000 active; AID 488922;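 active = ratio B-score over 3 SD below the library mean, with starting fluorescence within 5 SD of its mean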;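 note: negative B-score means less thallium flux so channel inhibition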
Target sequence (Q9NPC2 whole entry, looked up, the tested form may be a part): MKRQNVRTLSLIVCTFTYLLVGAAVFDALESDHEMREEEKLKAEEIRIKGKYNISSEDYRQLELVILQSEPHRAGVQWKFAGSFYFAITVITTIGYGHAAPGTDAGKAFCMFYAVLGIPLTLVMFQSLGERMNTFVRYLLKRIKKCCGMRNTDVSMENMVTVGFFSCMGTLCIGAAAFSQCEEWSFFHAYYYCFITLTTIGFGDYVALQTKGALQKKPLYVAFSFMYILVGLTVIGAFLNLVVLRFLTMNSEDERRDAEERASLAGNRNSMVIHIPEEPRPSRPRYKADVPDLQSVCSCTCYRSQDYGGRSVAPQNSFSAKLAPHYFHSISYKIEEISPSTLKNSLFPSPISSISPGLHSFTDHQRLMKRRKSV
KCNK3 confirm: confirmation of human KCNK3 two-pore domain potassium channel inhibitors; shares compounds with KCNK3 block; 99% of 2,400 active; CHO-KCNK3 thallium flux, FluxOR fluorescence; 0% buffer, 100% carvedilol maximal block; ratio percent of control, % at 10 µM;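 active = ratio percent of control, averaged over triplicates, above buffer control mean plus 5 SD, cut at about 64% in these data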;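 note: ratio is the fluorescence rise from min to max over baseline after thallium stimulus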
KCNK3 noninduced: KCNK3 inhibitor counter-screen hit in non-induced cells; shares compounds with KCNK3 block; non-induced KCNK3 parental cells, FluxOR thallium flux; active compounds read low; thallium flux ratio (lower = more inhibition) at 10 µM; 40% of 2,400 active; AID 651747;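 active = thallium flux ratio, averaged over three wells, more than 5 SD below the buffer control mean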;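 note: host cells are CHO cells without KCNK3 induction; ratio is peak minus trough fluorescence over baseline then normalized to buffer controls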
Starred values were filed as active, the others as inactive; i = inactive; · = no result given.

SMILES	Kir21 block	KCNQ1 inh	KCNK3 block	hERG rescue	KCNQ1 act	KCNK9 inh	KCNK3 confirm	KCNK3 noninduced
Cc1noc(C)c1NC(=O)N(C)C[C@H]1Oc2ccc(NC(=O)NC3CCCCC3)cc2C(=O)N([C@H](C)CO)C[C@@H]1C	·	·	i	·	·	·	·	·
CCN(CC)S(=O)(=O)c1ccc(NC(=O)c2cccs2)cc1	-0.14	i	-10*	-14	i	i	83*	i
O=C(Cc1ccc(F)cc1)Nc1nc(-c2ccc(F)c(F)c2)cs1	-0.02	i	-11*	-4	i	i	130*	i
C/C(=N\NC(=O)c1nn(C)c(C)c1Br)c1ccc(NC(=O)c2ccc(C)s2)cc1	0.04	i	-8.8*	-6	i	i	101*	i
Cc1cccc(OCC(=O)Nc2ccccc2N2CCCC2)c1C	0.56	i	-9.8*	-16	i	i	118*	0.14*
COc1ccc(CN2C(=O)c3cccc4cccc2c34)cc1F	-0.16	i	-9.3*	-9	i	i	90*	i
CC1CCCC(C)N1C(=O)COC(=O)c1cccs1 (stereo not drawn)	·	·	i	·	·	·	·	·
COc1cccc(-c2nc(C(=O)NCC3CCCO3)cc3c2[nH]c2ccccc23)c1 (stereo not drawn)	-0.36	i	-11*	-25	i	-6.8*	64*	0.15*
COc1cc(C(=S)N2CCOCC2)ccc1OC(=O)c1ccccc1C	1.2	i	-8.8*	-6	i	i	90*	i
Cc1ccccc1Cn1nc(C)c(NC(=O)c2sc3ccccc3c2Cl)c1C	1.1	i	-9*	-9	i	i	149*	0.11*
CCOC(=O)/C(C#N)=C/c1cc2ccccc2nc1N1CCCCC1	-0.01	12*	-9.5*	-9	i	-7.3*	0	i
CCOC(=O)c1cnc(-n2nc(C)cc2C)nc1NC1CCCC1	-0.06	i	-9.4*	-30	i	i	131*	0.11*
O=S1(=O)CCN(Cc2ccccc2C(F)(F)F)CC1	0.51	i	i	-2	i	i	·	·
COc1ccc(C(=O)Nn2c(C)nc3ccccc3c2=O)cc1	1.1	i	i	-7	i	i	·	·
COc1ccc(-c2csc3ncnc(N4CCN(c5ccccc5[N+](=O)[O-])CC4)c23)cc1	0.65	8*	-8.7*	-16	i	i	97*	i
CCOc1cnn(Cc2ccccc2)c(=O)c1SCc1ccccc1	-3.8	i	i	-5	i	i	·	·
CCCOc1ccc(N2C(=O)CC(NCC(=O)OCC)C2=O)cc1 (stereo not drawn)	0.67	i	i	-7	i	i	·	·
Cc1cc(Cl)ccc1NC(=O)C1COc2ccccc2O1 (stereo not drawn)	0.74	i	i	-4	i	i	·	·
c1ccc(CN2CCN(c3nc4ccccc4c4ccccc34)CC2)cc1	1.1	i	-11*	-11	i	i	98*	i
CCOc1ccc(NS(=O)(=O)c2ccc(C(=O)N3CCN(C(C)=O)CC3)cc2)cc1	0.67	i	i	-7	i	i	·	·
C=CCOC(=O)c1cn(CC)c2nc(C)ccc2c1=O	0.06	i	i	-7	i	i	·	·
COCCSc1ccccc1C(=O)Nc1ccc(Cl)cc1	-0.2	i	i	-15	i	i	·	·
CCOC(=O)c1cc2c(=O)n3ccccc3nc2n(Cc2ccco2)c1=NC(=O)c1ccccc1OCC	-2.8	i	-8.8*	-12	i	i	91*	i
COc1ccc(C(=O)COc2ccccc2C(=O)Nc2ccccc2)cc1	0.39	i	-9.8*	-5	i	i	108*	0.16*
COc1cccc(-c2csc(NC3OC(=O)c4c3ccc(OC)c4OC)n2)c1 (stereo not drawn)	-1.6	i	i	-11	i	i	·	·
SMILES	Kir21 block	KCNQ1 inh	KCNK3 block	hERG rescue	KCNQ1 act	KCNK9 inh	KCNK3 confirm	KCNK3 noninduced
CN(C)CCC1(C2=CCCC2)CC/C(=C/c2ccc(Cl)cc2)C1=O (stereo not drawn)	·	·	i	·	·	·	·	·
Cc1noc(C)c1COc1cccc(C(=O)Oc2ccc3c(c2)OCO3)c1	-0.78	i	-8.8*	-11	i	i	96*	i
CN(Cc1ccccc1)C(=O)c1[nH]cnc1C(=O)Nc1cccc(Cl)c1	·	·	i	·	·	·	·	·
CC(C)(C)C(=O)Nc1cccc(-c2nc3ccccc3[nH]2)c1	1.6	i	-11*	-16	i	i	93*	i
COc1ccc(S(=O)(=O)N2CCN(CC(=O)NCCc3cccs3)CC2)cc1	·	·	i	·	·	·	·	·
CCN(CC)c1ccc(/C=N/N2CCOCC2)c(O)c1	-0.3	i	i	-7	i	i	·	·
COc1ccc(OC)c(NC(=O)CSc2nc3scc(C)c3c(=O)[nH]2)c1	2.1	i	i	-1	i	i	·	·
CC(C)(C)c1ccc(OCCn2nc(C(=O)O)c3ccccc3c2=O)cc1	-0.03	i	-9.1*	-8	i	i	112*	i
COc1ccc(-c2csc(N(CC3CCCO3)C(=O)c3cccs3)n2)cc1 (stereo not drawn)	0.13	i	-10*	-14	i	i	117*	i
COc1cc(NC(=S)NCCC(c2ccccc2)c2ccccc2)c(OC)cc1Cl	-0.16	i	i	-10	i	i	·	·
CC(=O)c1cccc(NC(=O)CSc2nnc(C(C)N(C)C)n2Cc2ccccc2)c1 (stereo not drawn)	-0.87	i	i	-6	i	i	·	·
CCOc1ccccc1NC1=C(Cl)C(=O)N(Cc2ccccc2)C1=O	-1.5	i	-8.8*	-3	i	i	117*	0.15*
CC(=O)N/C(=C\c1ccccc1)C(=O)OC(C)C(=O)Nc1ccccc1F (stereo not drawn)	·	·	i	·	·	·	·	·
CCC(=NNC(=O)c1ccc2c(c1)nc(C)n2CC)c1cc(F)ccc1O	·	·	i	·	·	·	·	·
CCC(=O)c1cn(CC(=O)Nc2cc(C)ccc2C)c2ccccc12	-0.7	i	i	-2	i	i	·	·
Cc1ccc2nc(-c3ccc(NC(=S)NC4CC(C)(C)NC(C)(C)C4)cc3)sc2c1	-5.1*	8*	-15*	-32	i	i	125*	0.15*
CCC(C)(C)n1nnnc1C(c1ccccc1)N1CCc2ccccc2C1 (stereo not drawn)	0.99	i	-9.4*	-13	i	i	110*	i
Cc1ccn2c(C(=O)CSc3ccc(Cl)cc3)c(C)nc2c1	0.06	i	i	-6	i	i	·	·
